Activity calls are given as the source filed them. The calls are words filed in the database; no cut-off is given here.
Columns and labels:
[1] = molecular target: T1, DNA topoisomerase 2-alpha (Homo sapiens, UniProt P11388); test: Inhibition of human topoisomerase 2 p170alpha assessed as relaxation of lambda ZAPII plasmid Bluescript KS+ DNA at 100 uM by SDS electrophoresis
Summary of the method: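 Compound at 100 µM in 0.5% Cremophor EL, 30 min at 37 °C. Stopped with 1% SDS, then proteinase K 50 µg/mL and chloroform-isoamyl alcohol extraction. Run on 1% TAE agarose with ethidium bromide 0.5 µg/mL post-stain. Etoposide 100 µM as control.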

[2] = tested on: Saccharomyces cerevisiae; test: DNA damaging activity against topoisomerase 2-deficient rad52Y mutant yeast at 200 ug/mL by agar well diffusion assay; assay type: functional, organism-based
Summary of the method: (§1)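 Yeast strains (rad52Y; RAD+ wild type) were seeded separately on 1% nutrient agar plates. Samples at 200 µg/mL in 1:1 DMSO-MeOH were placed in wells cut by removing 7 mm plugs. Activity was the width (mm) of the zone around the well with no visible yeast growth. Camptothecin and streptonigrin at 5 µg/mL served as controls.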

[3] = tested on: Saccharomyces cerevisiae; test: DNA damaging activity against wild type DNA repairing RAD gene expressing yeast at 200 ug/mL by agar well diffusion assay; assay type: functional, organism-based; summary of the method: as §1
[4] = tested on: Saccharomyces cerevisiae; test: DNA damaging activity against topoisomerase 2-deficient RS321N mutant yeast assessed as drug level required to produce 12 mm zone of inhibition by agar well diffusion assay; assay type: functional
Summary of the method: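 S. cerevisiae RS321N seeded on 1% nutrient agar. Samples in 1:1 DMSO-MeOH went into 7 mm wells. The read-out was the zone (mm) of no visible growth. Several concentrations were tested, and the dose giving a 12 mm zone (IC12) was calculated by regression.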

[5] = tested on: Saccharomyces cerevisiae; test: DNA damaging activity against topoisomerase 2-deficient rad52Y mutant yeast assessed as drug level required to produce 12 mm zone of inhibition by agar well diffusion assay; assay type: functional
Summary of the method: (§2)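 Saccharomyces cerevisiae strains (RS321N, rad52Y, RAD+) were seeded separately onto 1% nutrient agar. Samples at 200 µg/mL in 1:1 DMSO-MeOH went into 7 mm wells, and the clear growth-free zone was measured in mm. For actives, several concentrations were tested, and the dose giving a 12 mm zone (IC12) came from regression. Camptothecin and streptonigrin at 5 µg/mL served as controls.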

[6] = tested on: Saccharomyces cerevisiae; test: DNA damaging activity against wild type DNA repairing RAD gene expressing yeast assessed as drug level required to produce 12 mm zone of inhibition by agar well diffusion assay; assay type: functional; summary of the method: as §2
[7] = tested on: MCF7; test: Cytotoxicity against human MCF7 cells after 48 hrs by MTT assay; assay type: functional, cell-based; settings: MCF7, 48 h
Summary of the method: (§3)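 Cells kept in RPMI with 10% FBS at 37 °C, 5% CO2. Log-phase cells were treated in triplicate with 0-10 µM compound for 48 h at 37 °C in humidified 5% CO2. Viability was read by MTT absorbance on a plate reader.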

[8] = molecular target: T1, DNA topoisomerase 2-alpha; test: Inhibition of human topoisomerase 2 p170alpha assessed as relaxation of lambda ZAPII plasmid Bluescript KS+ DNA by SDS electrophoresis
Summary of the method: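 Supercoiled pBlueScript KS(+) (about 200 ng) relaxed by 4 units human topo II (p170) in Tris-HCl pH 8.0 buffer with 120 mM KCl, 10 mM MgCl2, 0.5 mM ATP and DTT. Compound in 0.5% Cremophor EL, dilution series in triplicate, 30 min at 37 °C. SDS/proteinase K stop, then 1% TAE agarose gel with ethidium bromide staining. IC50 from the dilution series.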

[9] = molecular target: T1, DNA topoisomerase 2-alpha; test: Inhibition of human topoisomerase 2 p170alpha assessed as movement supercoiled lambda ZAPII plasmid Bluescript KS+ DNA at 100 uM after 60 mins by electrophoretic mobility shift assay
Summary of the method: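 Mobility shift with pBlueScript KS(+) and 6 units human topo II (p170) in ATP-free buffer. Buffer, running buffer and gel were all at pH 6.4. Compound at 100 µM, with etoposide 50 µM as control. No SDS/proteinase K stop; samples loaded directly onto a TAE gel containing 1.0 µg/mL ethidium bromide.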

[10] = tested on: Nucleic Acid; test: Displacement of methyl green dye from DNA by spectrophotometry; assay type: nucleic-acid assay
Summary of the method: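 Daunomycin (50 µg/mL) was the positive control. Methyl green absorbance was read on a plate reader.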

[11] = tested on: NCI-H460; test: Cytotoxicity against human NCI-H460 cells after 48 hrs by MTT assay at up to 10 uM; assay type: functional, cell-based; summary of the method: as §3
[12] = tested on: SF-268; test: Cytotoxicity against human SF268 cells after 48 hrs by MTT assay at up to 10 uM; assay type: functional, cell-based; summary of the method: as §3

T1 sequence (P11388 whole entry): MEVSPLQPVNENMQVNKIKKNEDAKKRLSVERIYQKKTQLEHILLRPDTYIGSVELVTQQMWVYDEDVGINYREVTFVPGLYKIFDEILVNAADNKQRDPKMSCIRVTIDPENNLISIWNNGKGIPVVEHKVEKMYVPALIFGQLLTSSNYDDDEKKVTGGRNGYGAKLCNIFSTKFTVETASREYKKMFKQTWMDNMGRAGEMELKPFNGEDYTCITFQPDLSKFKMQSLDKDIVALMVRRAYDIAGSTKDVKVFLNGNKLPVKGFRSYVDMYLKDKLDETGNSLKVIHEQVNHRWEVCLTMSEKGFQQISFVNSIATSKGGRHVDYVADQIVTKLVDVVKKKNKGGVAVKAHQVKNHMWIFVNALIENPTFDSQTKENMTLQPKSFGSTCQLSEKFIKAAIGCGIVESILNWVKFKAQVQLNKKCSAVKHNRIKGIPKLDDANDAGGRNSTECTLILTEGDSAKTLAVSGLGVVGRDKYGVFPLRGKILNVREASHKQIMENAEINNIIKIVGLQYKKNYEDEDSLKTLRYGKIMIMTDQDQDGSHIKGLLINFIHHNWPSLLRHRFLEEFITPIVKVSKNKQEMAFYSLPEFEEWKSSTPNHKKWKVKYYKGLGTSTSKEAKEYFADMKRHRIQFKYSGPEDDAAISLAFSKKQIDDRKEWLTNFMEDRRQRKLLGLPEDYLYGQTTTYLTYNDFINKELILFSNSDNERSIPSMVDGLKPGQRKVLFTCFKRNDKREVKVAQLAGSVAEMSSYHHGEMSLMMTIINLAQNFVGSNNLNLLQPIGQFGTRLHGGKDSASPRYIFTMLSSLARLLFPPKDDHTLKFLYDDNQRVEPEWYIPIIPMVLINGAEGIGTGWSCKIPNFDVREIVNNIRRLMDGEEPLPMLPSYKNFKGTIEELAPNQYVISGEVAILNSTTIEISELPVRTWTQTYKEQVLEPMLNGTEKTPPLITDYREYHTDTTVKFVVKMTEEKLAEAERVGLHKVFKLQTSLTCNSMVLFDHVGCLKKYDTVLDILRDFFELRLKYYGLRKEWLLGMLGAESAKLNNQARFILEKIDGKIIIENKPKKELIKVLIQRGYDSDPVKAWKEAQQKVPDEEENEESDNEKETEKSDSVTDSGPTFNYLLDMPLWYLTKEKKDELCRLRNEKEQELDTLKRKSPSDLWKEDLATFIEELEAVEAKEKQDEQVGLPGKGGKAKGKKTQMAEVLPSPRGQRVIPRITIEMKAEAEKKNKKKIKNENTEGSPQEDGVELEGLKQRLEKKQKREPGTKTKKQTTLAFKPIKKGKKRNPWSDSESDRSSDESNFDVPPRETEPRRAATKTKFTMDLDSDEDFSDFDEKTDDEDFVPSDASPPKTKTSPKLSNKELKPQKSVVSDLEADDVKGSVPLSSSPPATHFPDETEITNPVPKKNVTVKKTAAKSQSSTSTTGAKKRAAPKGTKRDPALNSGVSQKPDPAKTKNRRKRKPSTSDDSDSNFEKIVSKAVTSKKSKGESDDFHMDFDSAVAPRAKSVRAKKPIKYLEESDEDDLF

Question: Which Activity [1] does the source give for `COC(=O)[C@]1(C)CC[C@]2(C)CC[C@]3(C)C4=CC(=O)c5c(cc(O)c(O)c5C(=O)O)[C@]4(C)CC[C@@]3(C)[C@@H]2C1` here?
Answer: inactive

Question: How did the Activity [1] turn out when `COC(=O)[C@]1(C)CC[C@]2(C)CC[C@]3(C)C4=CC(=O)c5c(cc(O)c(O)c5C=O)[C@]4(C)CC[C@@]3(C)[C@@H]2C1` was run?
Answer: inactive

Question: How did the Activity [1] turn out when `COC(=O)[C@]1(C)CC[C@]2(C)CC[C@]3(C)C4=CCc5c(cc(O)c(O)c5C)[C@]4(C)CC[C@@]3(C)[C@@H]2C1` was run?
Answer: inactive

Question: How did the Activity [1] turn out when `COc1cc([C@@H]2c3cc4c(cc3[C@@H](O[C@@H]3O[C@@H]5CO[C@@H](C)O[C@H]5[C@H](O)[C@H]3O)[C@H]3COC(=O)[C@H]23)OCO4)cc(OC)c1O` was run?
Answer: inactive

Question: Which Activity [2] does the source give for `CC1=C(O)C(=O)C=C2C1=CC=C1[C@@]2(C)CC[C@@]2(C)[C@@H]3C[C@](C)(O)C(=O)C[C@]3(C)CC[C@]12C` [20ALPHA-HYDROXYTINGENONE] here?
Answer: inactive

Question: What about the Activity [3] of the same compound?
Answer: inactive

Question: And the “IC12 (concentration giving a 12 mm inhibition zone)” value [4]?
Answer: 185 µg/mL

Question: With `CC1=C2C3=CC=C4C(=CC(=O)C(O)=C4C)[C@]3(C)CC[C@@]2(C)[C@@H]2C[C@@H](C)[C@@H](O)C(=O)C2C1` (stereo not given in full) [BALAENONOL] as the compound, how does the Activity [2] read?
Answer: inactive

Question: And the Activity [3]?
Answer: inactive

Question: And the “IC12 (concentration giving a 12 mm inhibition zone)” value [4]?
Answer: 220 µg/mL

Question: With `CC[C@@]1(O)C(=O)OCc2c1cc1n(c2=O)Cc2cc3ccccc3nc2-1` [CAMPTOTHECIN] as the compound, how does the Activity [5] read?
Answer: 0.6 µg/mL

Question: What about the Activity [6] of the same compound?
Answer: 110 µg/mL

Question: And the “IC12 (concentration giving a 12 mm inhibition zone)” value [4]?
Answer: >20 µg/mL

Question: How did the IC50 [7] turn out when `C[C@@]1(C(=O)O)CC[C@]2(C)CC[C@]3(C)C4=CC(=O)c5c(cc(O)c(O)c5C(=O)O)[C@]4(C)CC[C@@]3(C)[C@@H]2C1` [DEMETHYLZEYLASTERONE] was run?
Answer: 12.5 µM

Question: And the IC50 [8]?
Answer: 17.6 µM

Question: What about the Activity [1] of the same compound?
Answer: Active

Question: What about the Activity [9] of the same compound?
Answer: Active

Question: What about the Activity [10] of the same compound?
Answer: Active

Question: What about the Activity [11] of the same compound?
Answer: inactive

Question: And the Activity [12]?
Answer: inactive

Question: How did the Activity [5] turn out when `COC1=C(N)C(=O)c2nc(-c3nc(C(=O)O)c(C)c(-c4ccc(OC)c(OC)c4O)c3N)ccc2C1=O` [STREPTONIGRIN] was run?
Answer: 0.4 µg/mL

Question: And the “IC12 (concentration giving a 12 mm inhibition zone)” value [4]?
Answer: <0.4 µg/mL

Question: `CC1=C(O)C(=O)C=C2C1=CC=C1[C@@]2(C)CC[C@@]2(C)[C@@H]3C[C@@H](C)C(=O)C[C@]3(C)CC[C@]12C` [TINGENONE] was tested. Which Activity [2] did it give?
Answer: inactive

Question: What about the Activity [3] of the same compound?
Answer: inactive

Question: What about the “IC12 (concentration giving a 12 mm inhibition zone)” value [4] of the same compound?
Answer: 325 µg/mL
